Measured values from ChEMBL document CHEMBL1133013, “Structure-activity relationships and pharmacokinetic analysis for a series of potent, systemically available biphenylsulfonamide matrix metalloproteinase inhibitors” (J Med Chem, 2000).

How the values were obtained:
Stromelysin-1 = Stromelysin-1 (Homo sapiens, UniProt P08254); assay: In vitro inhibition of recombinant human matrix metalloprotease-3 (MMP-3)
[1] = target: 72 kDa type IV collagenase (Homo sapiens, UniProt P08253); assay: In vitro inhibition of matrix metalloprotease-2 (MMP-2)
Collagenase 3 = Collagenase 3 (Homo sapiens, UniProt P45452)
[2] = Cmax in rat plasma after single 5 mg/kg oral cassette gavage dose; type: ADME, organism-based; design: dose 5 mg/kg, route oral
In short: (§1)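 Cassette of 5–7 compounds given together as one oral gavage, 5 mg/kg per compound, methyl cellulose suspension, 3 fasted male Wistar rats (80-90 days old). Heparinized plasma taken by jugular cannula predose to 48 h. LC-MS/MS with LLOQ 10 ng/mL. Noncompartmental analysis of individual rats: Cmax/tmax as observed, t1/2 = 0.693/λz, trapezoidal AUC(0-tldc) extrapolated to infinity.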

[3] = Concentration in rat plasma 24 hours after single 5 mg/kg oral cassette gavage dose; type: ADME, organism-based; design: dose 5 mg/kg, route oral; settings: read-out: C24
[4] = Half life (t1/2) in rats following a single 5 mg/kg oral cassette gavage dose; type: ADME, organism-based; design: dose 5 mg/kg, route oral; settings: rat, in vivo; in short: as §1
[5] = Pharmacokinetic parameters in rats following a single 5 mg/kg oral cassette gavage dose; type: ADME, organism-based; design: dose 5 mg/kg, route oral; settings: rat, in vivo, read-out: AUC 0-infinity; in short: as §1
[6] = AUC in rats following a single 5 mg/kg oral cassette gavage dose; type: ADME, organism-based; design: dose 5 mg/kg, route oral; settings: rat, plasma, read-out: AUC 0-tldc; in short: as §1
[7] = Time to maximal concentration (tmax) in rats following a single 5 mg/kg oral cassette gavage dose; type: ADME, organism-based; design: dose 5 mg/kg, route oral; settings: rat, in vivo; in short: as §1
[8] = target: Matrix metalloproteinase-9 (Homo sapiens, UniProt P14780); assay: In vitro inhibition of matrix metalloprotease-9 (MMP-9)
Matrilysin = target: T1, Matrilysin (Homo sapiens, UniProt P09237); assay: In vitro inhibition of matrix metalloprotease-7 (MMP-7)
T1 sequence (P09237 whole entry): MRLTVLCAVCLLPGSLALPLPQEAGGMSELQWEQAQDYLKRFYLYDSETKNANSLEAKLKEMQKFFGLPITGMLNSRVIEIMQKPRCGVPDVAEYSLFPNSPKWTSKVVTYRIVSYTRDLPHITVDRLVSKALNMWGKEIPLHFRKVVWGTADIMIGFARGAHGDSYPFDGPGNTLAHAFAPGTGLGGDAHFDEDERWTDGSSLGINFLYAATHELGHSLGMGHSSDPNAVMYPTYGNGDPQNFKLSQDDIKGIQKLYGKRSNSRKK

Interstitial collagenase = target: T2, Interstitial collagenase (Homo sapiens, UniProt P03956); assay: In vitro inhibition of human recombinant matrix metalloprotease-1 (MMP-1)
T2 sequence (P03956 whole entry): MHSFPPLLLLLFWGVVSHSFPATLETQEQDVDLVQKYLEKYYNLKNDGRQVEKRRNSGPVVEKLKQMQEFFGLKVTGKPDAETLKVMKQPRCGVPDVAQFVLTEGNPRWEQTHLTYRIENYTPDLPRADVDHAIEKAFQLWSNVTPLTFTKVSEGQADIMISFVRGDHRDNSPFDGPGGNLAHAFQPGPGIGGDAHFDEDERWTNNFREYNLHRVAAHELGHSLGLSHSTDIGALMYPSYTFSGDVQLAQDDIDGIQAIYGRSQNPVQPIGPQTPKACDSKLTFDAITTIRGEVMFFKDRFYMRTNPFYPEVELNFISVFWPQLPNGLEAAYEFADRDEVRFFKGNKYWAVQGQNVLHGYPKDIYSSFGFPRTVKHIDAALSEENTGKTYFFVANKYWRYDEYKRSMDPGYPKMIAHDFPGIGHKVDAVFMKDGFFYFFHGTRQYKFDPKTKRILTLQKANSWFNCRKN

72 kDa type IV collagenase, sequence (P08253 whole entry): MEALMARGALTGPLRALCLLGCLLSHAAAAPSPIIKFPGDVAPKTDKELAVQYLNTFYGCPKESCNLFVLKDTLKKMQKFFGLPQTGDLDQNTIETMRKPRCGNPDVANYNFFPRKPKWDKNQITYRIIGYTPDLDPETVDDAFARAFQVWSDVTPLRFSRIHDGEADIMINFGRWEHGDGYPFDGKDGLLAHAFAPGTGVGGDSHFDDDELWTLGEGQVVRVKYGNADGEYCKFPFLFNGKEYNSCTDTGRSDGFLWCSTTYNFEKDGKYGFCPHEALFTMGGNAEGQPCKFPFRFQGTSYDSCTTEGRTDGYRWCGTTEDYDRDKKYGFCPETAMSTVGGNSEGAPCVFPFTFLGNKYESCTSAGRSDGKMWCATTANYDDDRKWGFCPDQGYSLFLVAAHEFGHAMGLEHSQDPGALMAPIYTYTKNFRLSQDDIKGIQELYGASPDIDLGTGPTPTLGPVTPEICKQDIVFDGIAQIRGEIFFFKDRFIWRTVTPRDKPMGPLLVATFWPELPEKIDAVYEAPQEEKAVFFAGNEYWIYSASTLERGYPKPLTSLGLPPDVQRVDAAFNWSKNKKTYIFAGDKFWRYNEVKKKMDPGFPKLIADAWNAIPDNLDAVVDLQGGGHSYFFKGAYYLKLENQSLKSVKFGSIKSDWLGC
Matrix metalloproteinase-9, sequence (P14780 whole entry): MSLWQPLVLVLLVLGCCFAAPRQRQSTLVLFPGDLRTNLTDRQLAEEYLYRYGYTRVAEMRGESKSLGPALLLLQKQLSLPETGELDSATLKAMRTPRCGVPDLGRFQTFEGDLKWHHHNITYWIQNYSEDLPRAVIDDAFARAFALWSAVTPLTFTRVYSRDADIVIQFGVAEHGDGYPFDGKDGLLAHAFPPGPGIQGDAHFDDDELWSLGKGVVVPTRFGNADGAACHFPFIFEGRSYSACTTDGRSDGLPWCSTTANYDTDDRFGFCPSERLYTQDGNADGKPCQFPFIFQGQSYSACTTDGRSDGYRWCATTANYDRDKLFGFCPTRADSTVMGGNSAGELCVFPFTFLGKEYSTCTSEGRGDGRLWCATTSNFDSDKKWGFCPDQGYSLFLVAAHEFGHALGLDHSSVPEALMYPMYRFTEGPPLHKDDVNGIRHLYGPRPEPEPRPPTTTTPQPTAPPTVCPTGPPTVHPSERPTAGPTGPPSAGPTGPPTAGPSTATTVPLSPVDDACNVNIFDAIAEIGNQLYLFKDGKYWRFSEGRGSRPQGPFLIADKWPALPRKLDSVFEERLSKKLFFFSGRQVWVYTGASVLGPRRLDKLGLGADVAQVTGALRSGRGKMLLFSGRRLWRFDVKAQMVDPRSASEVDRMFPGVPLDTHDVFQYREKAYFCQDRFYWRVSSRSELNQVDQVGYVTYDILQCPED
Stromelysin-1, sequence (P08254 whole entry): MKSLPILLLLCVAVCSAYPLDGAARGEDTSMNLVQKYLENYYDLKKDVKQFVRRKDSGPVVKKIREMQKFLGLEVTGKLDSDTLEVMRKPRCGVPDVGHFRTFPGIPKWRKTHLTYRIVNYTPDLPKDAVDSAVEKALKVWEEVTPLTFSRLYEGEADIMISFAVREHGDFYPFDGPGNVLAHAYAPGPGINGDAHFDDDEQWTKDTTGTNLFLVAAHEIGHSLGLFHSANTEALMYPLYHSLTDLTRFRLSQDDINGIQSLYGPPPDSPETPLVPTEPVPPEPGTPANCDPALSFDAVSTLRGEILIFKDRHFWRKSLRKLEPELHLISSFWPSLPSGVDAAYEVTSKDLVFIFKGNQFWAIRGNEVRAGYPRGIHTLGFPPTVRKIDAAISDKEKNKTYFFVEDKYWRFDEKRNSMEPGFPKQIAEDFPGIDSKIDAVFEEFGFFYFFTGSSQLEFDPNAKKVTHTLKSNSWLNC

Compound	IC50 (Stromelysin-1) [nM]	IC50 [1] [nM]	IC50 (Collagenase 3) [nM]	Cmax [2] [ng/mL]	concentration at 24 h [3] [ng/mL]	half-life [4] [min]	AUC [5] [µg·h/mL]	AUC [6] [µg·h/mL]	Tmax [7] [h]	IC50 [8] [µM]	IC50 (Matrilysin) [µM]	IC50 (Interstitial collagenase) [µM]
CC(C)[C@H](NS(=O)(=O)c1ccc(-c2cccc(Br)c2)cc1)C(=O)O	290	535	710	–	–	–	–	–	–	–	–	–
CC(C)[C@@H](NS(=O)(=O)c1ccc(-c2ccc(Br)cc2)cc1)C(=O)O	–	–	–	25600	16300	2500	1380	924	4.5	1.5	11	–
CC(C)[C@H](NS(=O)(=O)c1ccc(-c2ccc(N)cc2)cc1)C(=O)O	36	–	105	–	–	–	–	–	–	20	31	–
CC(C)C[C@H](NS(=O)(=O)c1ccc(-c2ccc(Br)cc2)cc1)C(=O)O	7	9	5	30700	12400	2510	1210	578	2.33	4.9	3.1	7
CC(C)[C@H](NS(=O)(=O)c1ccc(-c2ccc(Br)cc2)cc1)C(=O)NO	810	450	650	–	–	–	–	–	–	84	78	24
CC(C)[C@H](NS(=O)(=O)c1ccc(-c2ccccc2)cc1)C(=O)O	38	40	62	5180	39	201	3.6	12.1	0.5	26	71	5.4
CC(C)[C@H](NS(=O)(=O)c1ccc(-c2ccc([N+](=O)[O-])cc2)cc1)C(=O)O	15	–	102	23400	8360	1170	586	402	0.667	38	5.6	12
Cc1ccc(-c2ccc(S(=O)(=O)N[C@H](C(=O)O)C(C)C)cc2)cc1	3	2	11	3070	< 10	24.2	2.37	2.25	0.5	3.9	4.5	2.2
CC(C)[C@H](NS(=O)(=O)c1ccc(-c2ccc(C#N)cc2)cc1)C(=O)NO	135	–	–	–	–	–	–	–	–	100	16	29
CC(C)[C@H](NS(=O)(=O)c1ccc(-c2ccc(C#N)cc2)cc1)C(=O)O	6	33	37	17100	5480	750	363	289	2.67	59	7	18
CC(C)[C@H](NS(=O)(=O)c1ccc(-c2cccc(F)c2)cc1)C(=O)O	17	49	150	–	–	–	–	–	–	65	22	8.6
O=C(O)CNS(=O)(=O)c1ccc(-c2ccc(Br)cc2)cc1	10	4	26	9960	5670	936	316	276	8	6.7	77	50
CC(C)[C@H](NS(=O)(=O)c1ccc(-c2ccc(F)cc2)cc1)C(=O)O	10	39	43	18700	11300	2730	1020	670	2.75	64	4.8	4.2
CC(C)[C@H](NS(=O)(=O)c1ccc(-c2ccc(Br)cc2F)cc1)C(=O)O	16	5	7	28500	21300	7020	4040	1360	1.88	4.9	2.1	3.6
O=C(CCc1ccccc1)NCCCC[C@H](NS(=O)(=O)c1ccc(-c2ccc(Br)cc2)cc1)C(=O)O	10	–	–	–	–	–	–	–	–	4.8	8.6	15
CC(C)[C@H](NS(=O)(=O)c1ccc(-c2ccc(Br)cc2)cc1)C(=O)O	–	–	–	42400	22700	2620	2820	1400	2	7.9	7.2	–
O=C(O)C(CCS(=O)(=O)Cc1ccccc1)NS(=O)(=O)c1ccc(-c2ccc(Br)cc2)cc1 (stereo not given)	7	2	12	451	–	233	2.73	2.48	1.67	2.3	15	27
COc1ccc(-c2ccc(S(=O)(=O)N[C@H](C(=O)O)C(C)C)cc2)cc1	–	3	6	4260	< 10	21.4	2.98	2.79	0.5	2.2	7.2	1.5
CC(C)[C@H](NS(=O)(=O)c1ccc(-c2ccc(C(F)(F)F)cc2)cc1)C(=O)O	9	–	23	18600	11700	2270	1110	685	2.25	20	7.9	4.2
CC(C)[C@@H](NS(=O)(=O)c1ccc(Oc2ccccc2)cc1)C(=O)NO	4	1	2	310	–	467	3.17	2.17	0.33	0.003	0.18	–
C[C@H](NS(=O)(=O)c1ccc(-c2ccc(Br)cc2)cc1)C(=O)O	12	12	10	17200	12900	1510	818	584	10.5	9.5	11	–
CC(C)[C@H](NS(=O)(=O)c1ccc(-c2ccc(C=O)cc2)cc1)C(=O)O	8	12	16	–	–	–	–	–	–	17	4.5	3.2
O=C(O)[C@H](Cc1ccccc1)NS(=O)(=O)c1ccc(-c2ccc(Br)cc2)cc1	20	19	21	10300	6280	1780	465	310	2.67	27	100	–
O=C(CCc1ccccc1)NCCC[C@H](NS(=O)(=O)c1ccc(-c2ccc(Br)cc2)cc1)C(=O)O	21	8	7	–	–	–	–	–	–	7.7	6.8	41
CC(C)[C@@H](NS(=O)(=O)c1ccc(-c2ccc(C#N)cc2)cc1)C(=O)NO	5	–	–	180	–	47.4	0.33	0.23	1	0.027	0.24	0.17
O=C(NCCCC[C@H](NS(=O)(=O)c1ccc(-c2ccc(Br)cc2)cc1)C(=O)O)OCc1ccccc1	28	31	13	–	–	–	–	–	–	10	15	40
